Data from ChEMBL document CHEMBL3085696, “Aurora isoform selectivity: design and synthesis of imidazo[4,5-b]pyridine derivatives as highly selective inhibitors of Aurora-A kinase in cells” (J Med Chem, 2013).
pIC50: −log10 of the molar value.

How the values were obtained:
[1] = Metabolic stability in human liver microsomes at 10 uM after 30 mins; assay type: ADME
Method in brief: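 Mixed-gender pooled human liver microsomes (1 mg/mL) incubated with compound at 10 μM plus NADPH 1 mM, UDPGA 2.5 mM and MgCl2 3 mM in 10 mM PBS at 37 °C, for 0 and 30 min. Cofactor-free controls included. Percent remaining measured by LC/MS.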

[2] = target: Aurora kinase B (Homo sapiens, UniProt Q96GD4); experiment: Inhibition of N-terminal Myc tagged aurora-B-mediated histone H3 phosphorylation at S10 in human HCT116 cells after 2 hrs; assay type: cell-based, HCT-116
Sequence of Aurora kinase B (Q96GD4 whole entry): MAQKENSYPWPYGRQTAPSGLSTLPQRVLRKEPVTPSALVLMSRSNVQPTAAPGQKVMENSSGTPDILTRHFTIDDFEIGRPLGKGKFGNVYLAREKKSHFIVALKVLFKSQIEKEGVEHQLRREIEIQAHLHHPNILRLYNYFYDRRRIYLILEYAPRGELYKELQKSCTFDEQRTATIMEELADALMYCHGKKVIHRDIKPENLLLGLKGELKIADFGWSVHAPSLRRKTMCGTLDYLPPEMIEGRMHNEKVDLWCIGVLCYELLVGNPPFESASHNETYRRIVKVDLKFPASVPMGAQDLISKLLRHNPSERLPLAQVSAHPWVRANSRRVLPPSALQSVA
Method in brief: (§1)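 Cells transfected with N-terminal Myc-tagged Aurora-A (wild type or T217E, L215R or R220K mutant, made by Quikchange mutagenesis), then exposed to a range of inhibitor concentrations for 2 h. Lysed in LDS sample buffer, sonicated, boiled, run on LDS-PAGE and blotted to nitrocellulose. Probed with anti-P-T288 (Aurora-A autophosphorylation) and anti-P-histone H3 S10 (Aurora-B substrate) antibodies. Blots quantified and IC50 fitted.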

[3] = Antiproliferative activity against human MV411 cells; assay type: functional; conditions: MV4-11
[4] = tested on: HCT-116; experiment: Antiproliferative activity against human HCT116 cells; assay type: functional
[5] = target: Aurora kinase A (Homo sapiens, UniProt O14965, R220K); experiment: Inhibition of autophosphorylation of aurora-A R220K mutant at T288 in human HCT116 cells after 2 hrs; assay type: cell-based, HCT-116; method in brief: as §1
Sequence of Aurora kinase A (Homo sapiens, UniProt O14965, R220K) (O14965 whole entry I57V/R220K): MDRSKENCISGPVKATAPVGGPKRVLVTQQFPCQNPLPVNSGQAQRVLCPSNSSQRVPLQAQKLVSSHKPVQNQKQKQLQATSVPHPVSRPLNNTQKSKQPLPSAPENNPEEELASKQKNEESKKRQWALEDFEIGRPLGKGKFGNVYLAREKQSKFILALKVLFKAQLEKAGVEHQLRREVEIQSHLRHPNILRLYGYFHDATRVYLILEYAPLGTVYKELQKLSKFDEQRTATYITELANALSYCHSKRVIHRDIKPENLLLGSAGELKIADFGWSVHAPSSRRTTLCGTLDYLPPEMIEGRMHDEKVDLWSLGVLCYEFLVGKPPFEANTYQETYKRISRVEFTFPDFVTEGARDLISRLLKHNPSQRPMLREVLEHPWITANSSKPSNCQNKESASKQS

[6] = target: T1, Aurora kinase A (Homo sapiens, UniProt O14965); experiment: Inhibition of N-terminal HIS-tagged aurora-A (unknown origin) using 5FAM-LRRASLG-CONH2 as substrate after 60 mins
T1 sequence (O14965 whole entry): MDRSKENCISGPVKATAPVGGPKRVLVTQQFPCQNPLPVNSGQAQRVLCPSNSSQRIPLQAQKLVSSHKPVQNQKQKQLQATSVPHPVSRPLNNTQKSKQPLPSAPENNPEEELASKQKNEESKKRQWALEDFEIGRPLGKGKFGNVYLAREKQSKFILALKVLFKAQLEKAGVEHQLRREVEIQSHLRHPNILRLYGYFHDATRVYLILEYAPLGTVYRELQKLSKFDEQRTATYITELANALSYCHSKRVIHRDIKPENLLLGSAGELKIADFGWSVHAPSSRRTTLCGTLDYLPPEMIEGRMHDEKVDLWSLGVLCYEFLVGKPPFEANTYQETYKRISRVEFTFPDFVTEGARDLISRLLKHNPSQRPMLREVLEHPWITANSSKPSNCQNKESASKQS
Method in brief: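 Aurora-A (5 nM N-terminal His-tagged) incubated with 1.5 μM 5FAM-LRRASLG-CONH2 peptide and 20 μM ATP in 50 mM Tris pH 7.4, 200 mM NaCl, 5 mM MgCl2, 2 mM DTT, 0.1% Tween 20. Runs 60 min at room temperature; EDTA stop. Microfluidic separation of product from substrate. Duplicate 8-point curves, 0.25 pM–200 μM final, 1–2% DMSO. IC50 from four-parameter logistic fit.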

[7] = target: Glycogen synthase kinase-3 beta (Homo sapiens) (UniProt P49841); conditions: 1 uM
Sequence of Glycogen synthase kinase-3 beta (Homo sapiens) (P49841 whole entry, looked up): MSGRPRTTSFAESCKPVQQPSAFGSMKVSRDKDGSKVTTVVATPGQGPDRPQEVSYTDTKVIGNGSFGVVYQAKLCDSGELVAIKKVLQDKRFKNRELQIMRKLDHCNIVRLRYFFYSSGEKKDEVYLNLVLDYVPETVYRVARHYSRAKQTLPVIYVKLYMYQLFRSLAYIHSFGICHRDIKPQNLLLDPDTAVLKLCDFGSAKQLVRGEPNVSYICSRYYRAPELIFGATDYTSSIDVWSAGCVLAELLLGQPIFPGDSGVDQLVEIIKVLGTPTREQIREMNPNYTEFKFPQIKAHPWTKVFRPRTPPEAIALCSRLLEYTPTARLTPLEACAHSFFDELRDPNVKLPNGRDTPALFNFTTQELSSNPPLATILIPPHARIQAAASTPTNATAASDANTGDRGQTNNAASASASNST

[8] = target: Aurora kinase A (Homo sapiens, UniProt O14965, T217E); experiment: Inhibition of autophosphorylation of aurora-A T217E mutant at T288 in human HeLa cells after 2 hrs; assay type: cell-based; method in brief: as §1
Sequence of Aurora kinase A (Homo sapiens, UniProt O14965, T217E) (O14965 whole entry I57V/T217E): as the sequence (O14965 whole entry I57V/R220K) above, with T217E, K220R counted along it

[9] = tested on: HeLa; experiment: Selectivity ratio of IC50 for aurora-B-mediated histone H3 phosphorylation at S10 in human HeLa cells to IC50 for autophosphorylation of N-terminal Myc tagged aurora-A at T288 in human HeLa cells; assay type: cell-based
Method in brief: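 Cells transfected with Myc-tagged Aurora-A (wild type or T217E, L215R, R220K mutants) and treated with inhibitor concentrations for 2 h. Lysed in LDS buffer; SDS-type PAGE and western blot. Blots probed for P-T288 (Aurora-A autophosphorylation) and phospho-histone H3 S10 (Aurora-B substrate). Blots quantified; IC50 derived; ratio taken as H3 IC50 over T288 IC50.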

`Cc1nn(C)cc1-c1nc2c(Oc3ccc(C(=O)Nc4ccccc4)cc3)c(Cl)cnc2[nH]1` gave a metabolized at 0.5 h, 10 µM [1] of 9%, a pIC50 [2] of 4.61 and a GI50 [3] of 299 nM. It also gave a GI50 [4] of 2300 nM, a pIC50 [5] of 7.57 and a pIC50 [6] of 7.17. For the same compound, the inhibition [7] was greater than 80%, the pIC50 [8] was 5.39 and the Ratio IC50 [9] was 480.
